Laboratory results: publication PMC4894821 (ACS chemical biology, 2015)

Tests used:
OGG1 [1] = target: T1, OGG1 (Homo sapiens, UniProt O15527); assay: Sodium cyanoborohydride trapping assay; format: biochemical; conditions: 10 μM inhibitor, 1 mM NaBH3CN
OGG1 [2] = target: T1, OGG1; assay: Gel-based OGG1 cleavage assay; format: biochemical; conditions: eight concentrations up to 25 μM
OGG1 [3] = target: T1, OGG1; assay: OGG1 AP lyase activity on AP site-containing substrate; format: biochemical; conditions: 10 μM compound, compared with no inhibitor control
Outline: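 AP-site substrate made by treating U-containing duplex with Udg, 37 °C, 2 h. OGG1 (62.5 nM stock) mixed with 10 μM compound or buffer, then substrate (50 nM stock) added. Incubated 30 min at 37 °C, quenched with formamide, resolved on 15% polyacrylamide/8 M urea gel. Percent cleavage vs no-inhibitor control; three independent experiments.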

Human NTH1 = target: T2, Human NTH1 (Homo sapiens, UniProt P78549); assay: Fluorescence-based NTH1 activity assay; format: biochemical; conditions: read-out: NTH1 % activity with 50 μM inhibitor
T2 sequence (P78549 23-304): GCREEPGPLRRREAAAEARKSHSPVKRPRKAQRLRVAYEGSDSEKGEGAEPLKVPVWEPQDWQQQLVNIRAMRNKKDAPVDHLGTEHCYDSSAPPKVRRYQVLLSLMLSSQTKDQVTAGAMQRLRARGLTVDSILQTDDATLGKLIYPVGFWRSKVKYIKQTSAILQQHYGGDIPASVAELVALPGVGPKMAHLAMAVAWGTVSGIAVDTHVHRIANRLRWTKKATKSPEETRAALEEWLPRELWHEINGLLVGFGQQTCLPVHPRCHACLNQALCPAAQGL

Human NEIL1 = Human NEIL1 (Homo sapiens, UniProt Q96FI4); assay: Fluorescence-based NEIL1 activity assay; format: biochemical; conditions: read-out: NEIL1 % activity with 50 μM inhibitor
Sequence of Human NEIL1 (Q96FI4 whole entry): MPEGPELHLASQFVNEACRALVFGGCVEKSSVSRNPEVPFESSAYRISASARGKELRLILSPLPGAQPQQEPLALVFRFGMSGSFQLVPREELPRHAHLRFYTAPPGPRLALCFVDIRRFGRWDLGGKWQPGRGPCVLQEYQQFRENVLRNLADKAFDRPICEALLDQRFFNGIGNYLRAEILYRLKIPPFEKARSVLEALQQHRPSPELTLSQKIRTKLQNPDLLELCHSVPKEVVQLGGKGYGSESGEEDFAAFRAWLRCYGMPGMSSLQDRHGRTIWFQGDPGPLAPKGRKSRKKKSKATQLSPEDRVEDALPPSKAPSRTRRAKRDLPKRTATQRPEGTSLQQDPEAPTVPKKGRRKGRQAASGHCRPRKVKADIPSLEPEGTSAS

OGG1 [4] = target: T1, OGG1; assay: Gel shift assay; format: binding; conditions: 50 μM inhibitor or ATA, 4 °C
Outline: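 EMSA on ice with precooled reagents. OGG1 (125 nM stock) pre-incubated 5–10 min with 50 μM inhibitor, ATA or buffer. Added 8-oxo-Gua, AP-site or U-containing fluorescent duplex (50 nM stock), held 5 min. Quenched with cold 30% glycerol; run on 8% native gel with 30% glycerol, 4 °C, 1 h, 75 V. Percent bound vs no-inhibitor control; three independent experiments.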

AP-containing substrate = assay: Protection of AP-containing substrate against NaOH-mediated strand cleavage

T1 sequence (O15527 whole entry): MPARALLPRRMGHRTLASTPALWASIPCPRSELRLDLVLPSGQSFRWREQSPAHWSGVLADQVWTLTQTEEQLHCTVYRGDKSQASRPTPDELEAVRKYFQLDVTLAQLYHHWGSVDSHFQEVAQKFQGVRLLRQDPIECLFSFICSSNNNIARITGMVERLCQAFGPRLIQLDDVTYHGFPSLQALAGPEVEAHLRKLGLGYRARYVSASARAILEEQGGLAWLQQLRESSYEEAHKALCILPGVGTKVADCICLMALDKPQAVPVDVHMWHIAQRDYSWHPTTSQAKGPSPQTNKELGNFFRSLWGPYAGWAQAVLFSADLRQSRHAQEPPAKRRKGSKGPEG

Compound: NNC(=O)c1ccncc1 [Isoniazid (INH), isoniazid]
- trapping of OGG1 on 8-oxo-Gua- and AP site-containing substrates (Schiff base formation) (OGG1 [1]): no effect
- inhibition of OGG1 (gel-based strand cleavage) (OGG1 [2]): no inhibition
- OGG1-induced cleavage of an AP site (lyase activity) (OGG1 [3]): no effect
- activity at 50 µM (Human NTH1): 98%
- activity at 50 µM (Human NEIL1): 80.6%

Compound: O=C(O)C1=CC(=C(c2ccc(O)c(C(=O)O)c2)c2ccc(O)c(C(=O)O)c2)C=CC1=O [aurintricarboxylic acid (ATA), aurintricarboxylic acid]
- OGG1 binding to 8-oxo-Gua substrate (OGG1 [4]): abrogated

Compound: NNc1nncc2ccccc12 [hydralazine]
- protection against NaOH-mediated (alkaline-induced) strand cleavage (AP-containing substrate): 63%

Compound: Cc1cc(C(=O)NNCc2ccccc2)no1 [isocarboxazid (ICD), isocarboxazid]
- OGG1-induced cleavage of an AP site (lyase activity) (OGG1 [3]): no effect
